Bioassay records as filed in PubChem.
Most compounds without a hit are left out; they make up all but 1.3% or so of the library.
S1P4 agonist = S1P4 receptor agonists, primary screen, cell-based | Sphingosine 1-phosphate receptor 4 (Homo sapiens), O95977 | S1P4-expressing cell line, agonist reporter assay | activation, % at 4.98 µM | 220,000 compounds, 0.35% hits | AID 1509, 2009; in the data active means activation above about 11%;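 further: 0% = DMSO vehicle and 100% = reference agonist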
Dynein transport = inhibitors of GR-EGFP nuclear translocation, primary screen, dynein cargo transport inhibitor project, imaging, high-content, 3617.4 mouse cells; 220,000 compounds, 0.47% hits; test concentration mostly 20 µM; stimulated with dexamethasone, 1 µM; active compounds read low; z-score, hits read low;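 active means plate z-score of nuclear minus cytoplasmic receptor signal below a set negative limit, without overly bright fluorescence or cell loss, cut at about -3.5 in these data, passing the limit was not always enough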;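 further: z-score of nuclear minus cytoplasmic ring GR-EGFP intensity difference per well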
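Buffer or medium: tet-free, stripped-serum medium; Also added: dexamethasone, 1.0 µM final; Technique: high-content fluorescence imaging after fixation; Times: 48 h induction, 1 h compound, 30 min dex at 37 °C; Read-out: per-cell GR-EGFP intensity, nucleus versus surrounding cytoplasmic ring, well-averaged.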
Mdm2 ligase inh = MDM2-luciferase reporter signal enhancers, primary screen, MDM2 E3 ligase inhibitor project, cell-based, luminescence, 1536-well | E3 ubiquitin-protein ligase Mdm2 (Homo sapiens), Q00987 | signal enhancement, % at 5 µM | AID 1230, 2008 | cell-based MDM2 ubiquitination luciferase reporter, 2 h; 0 = plate control, 100 = twice control, blank-subtracted | 210,000 compounds, 0.11% hits;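 active means signal enhancement of 30% or more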;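 further: luminescence tracks abundance of the self-degrading MDM2-luciferase fusion protein; higher signal means inhibition of MDM2 E3 ligase activity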
Target sequence (Q00987 whole entry, looked up, the tested form may be a part): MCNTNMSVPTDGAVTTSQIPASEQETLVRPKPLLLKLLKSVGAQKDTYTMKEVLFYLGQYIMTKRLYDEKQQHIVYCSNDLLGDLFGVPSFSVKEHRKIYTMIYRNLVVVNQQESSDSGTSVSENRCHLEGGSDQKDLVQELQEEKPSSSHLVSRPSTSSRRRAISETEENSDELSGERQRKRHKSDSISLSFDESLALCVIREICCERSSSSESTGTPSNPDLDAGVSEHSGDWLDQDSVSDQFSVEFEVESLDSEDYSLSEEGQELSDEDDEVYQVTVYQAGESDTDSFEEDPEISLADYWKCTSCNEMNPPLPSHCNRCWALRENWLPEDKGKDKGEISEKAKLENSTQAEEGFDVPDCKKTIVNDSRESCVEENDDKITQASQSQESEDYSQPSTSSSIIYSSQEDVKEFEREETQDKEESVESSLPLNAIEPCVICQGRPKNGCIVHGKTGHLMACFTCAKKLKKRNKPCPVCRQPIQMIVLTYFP
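Assay system: mammalian cells stably expressing self-ubiquitinating, self-degrading MDM2 E3–luciferase fusion. Quantity: 2000 cells in each well. Medium: DMEM culture medium. Compound dosing: single-point 5 µM. Timing: cell settling 4 h, compound treatment 2 h, both 37 °C. Technique: luciferase luminescence. Read-out basis: percent signal gain over controls, blank-subtracted. Benchmarks: plate controls and plate blanks.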
Hsp70 activator = Hsp70 transcriptional activators, primary screen, cell-based, HeLa, Hsp70 promoter luciferase, luminescence, 10 µM; HeLa Hsp70 promoter luciferase reporter; scaled: vehicle 0, proteasome-inhibitor control 100%; 200,000 compounds, 0.04% hits; activation, % at 10 µM;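 active means activation above the mean across all tested compounds plus 3 SD, cutoff set per campaign, cut at about 5.5% in these data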;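 further: 100% = MG132 at 30 µM as the positive control and 0% = DMSO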
S1P3 antag-1 = S1P3 receptor antagonists, primary screen, cell-based. 170,000 compounds, 0.27% hits. CHO S1P3 NFAT-BLA reporter, FRET fluorescence, antagonist mode. inhibition, % at 4.98 µM;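 active means inhibition above the plate cutoff, the mean inhibition of test wells on that plate plus 3 SD, cut at about 28% in these data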;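 further: cells challenged with S1P at its EC80 of 0.8 µM; blue over green emission ratio from cleaved BLA substrate after 4 h stimulation; 0% = S1P-stimulated wells and 100% = unstimulated DMSO-only wells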
S1P4 antagonist = S1P4 receptor antagonists, primary screen, cell-based. 220,000 compounds, 0.26% hits. Sphingosine 1-phosphate receptor 4 (Homo sapiens), O95977. inhibition, % at 4.98 µM. S1P4-expressing cells, antagonist mode, reporter read-out. AID 1510, 2009; in the data active means inhibition above about 29%;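 further: 0% = wells stimulated with agonist and 100% = vehicle wells without agonist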
S1P3 antag-2 = S1P3 receptor antagonists, retest, confirmation, cell-based; 240 compounds, 30% hits; CHO S1P3 NFAT-BLA reporter, FRET, antagonist mode; inhibition, % at 4.98 µM; shares compounds with S1P3 antag-1;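 active means inhibition above the hit threshold that was computed for the earlier primary screen, cut at about 30% in these data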;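 further: 0% = S1P-stimulated wells and 100% = unstimulated DMSO-only wells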
Starred values were filed as active, the others as inactive; . = not tested or not shown.

SMILES	S1P4 agonist	Dynein transport	Mdm2 ligase inh	Hsp70 activator	S1P3 antag-1	S1P4 antagonist	S1P3 antag-2
CCCn1nc(C(=O)OCC(=O)c2c(N)n(C)c(=O)n(C)c2=O)c2ccccc2c1=O	0	-0.15	-6	0	3	-8	.
CC1(C)OC(=O)C(=CNCCc2ccc(O)cc2)C(=O)O1	1	0.78	-13	0	28*	-14	-19
Cc1cc(S(=O)(=O)NCc2cccs2)ccc1-n1cnnn1	9	0.14	0	0	30*	-17	-5
O=C(N/N=C/c1cn(-c2cccs2)nc1-c1ccccc1)c1ccccc1O	-1	2.7	-5	0	-2	1	.
Cc1sc(NC(=O)/C=C/c2ccco2)c(C(=O)O)c1C	0	-0.72	-3	.	-6	4	.
O=C(N/N=C/c1cn(-c2ccccc2)nc1-c1cc2ccccc2o1)c1c[nH]c2ccccc12	-1	1.3	.	0	31*	16	13
Fc1ccc(CNC(=S)Nc2cccc(Cl)c2)cc1	-2	1.4	.	0	28*	-1	6
Cc1cc(C)n2nc(C(=O)NCc3ccco3)cc2n1	1	-0.83	-14	0	-12	-15	.
Cc1ccc(S(=O)(=O)NCc2ccncc2)c(C)c1C	0	0.35	-26	0	35*	-21	17
CCOc1ccc(C(=O)NCC(=O)Nc2ccc(N3CCOCC3)cc2)cc1OCC	0	-0.52	-13	0	-3	-17	.
C/C(=N/Nc1ccc([N+](=O)[O-])cc1)c1ccc(C)cc1C	3	0.35	3	0	33*	0	22
Cn1c(N)c(C(=O)COC(=O)[C@@H]2CCCN2S(=O)(=O)c2ccc(Cl)cc2)c(=O)n(C)c1=O	-1	-0.0015	-1	0	-2	-5	.
CCCC[C@@H]1C[C@H]1[C@@H](NC(=O)c1cccs1)c1ccc(Cl)cc1	1	0.75	.	0	48*	9	69*
COC(=O)C(=Cc1ccc(OCc2ccc([N+](=O)[O-])cc2)c(OC)c1)C(=O)OC	1	-0.6	10	0	.	4	.
COc1ccccc1C(=O)N/N=C/c1ccc(Cl)s1	1	-0.84	13	0	-8	-7	.
CCCCN1/C(=C/c2ccc3ccccc3[n+]2CC)Sc2ccccc21	-3	0.13	-68	0	30*	-18	21
COc1ccccc1NC(=O)c1ccc(NC(=O)COC(=O)C2CCCO2)cc1 (stereo not given)	1	0.6	-2	0	30*	-1	-10
Cc1cc(Nc2cccc(Cl)c2)n2ncnc2n1	2	-0.32	.	0	-6	0	.
COc1ccc(S(=O)(=O)N(C)C)cc1NC(=O)COC(=O)c1nc2nccc(C)n2n1	-1	0.69	.	.	-4	4	.
COc1ccc(-n2c(C)cc(/C=N/Nc3nnc(C)n3N)c2C)cc1	-3	0.7	.	0	31*	26	-14
O=C(CNC(=O)c1ccccc1Br)N/N=C/c1ccc(O)cc1	-1	-0.62	0	0	5	-9	.
CCCCSc1nnc(CSc2ncccn2)n1C	1	-0.33	-18	0	29*	-9	-5
CCOC(=O)C1C(=O)N(C(=O)c2ccc(OC)cc2)CC1c1ccccc1 (stereo not given)	0	-0.21	-11	0	-13	1	.
C/C(=N\Nc1ccc([N+](=O)[O-])cc1)c1cc2ccccc2o1	0	0.7	-12	0	54*	15	55*
CCOC(=O)c1cnc(SC2CC(=O)N(c3ccccc3)C2=O)nc1N (stereo not given)	-1	0.84	-4	0	.	-11	.
C=CCNc1nc(-c2ccc([N+](=O)[O-])cc2)cs1	0	-1	-13	0	29*	-9	3
